From the RNAGym collection of RNA variant scans (doi:10.1126/science.aae0568)
Fewer inactive variants are shown than the library holds.

B1: tRNA (parent)
chain: GUUCCGUUGGCGUAAUGGUAACGCGUCUCCCUCCUAAGGAGAAGACUGCGGGUUCGAGUCCCGUACGGAACG

Variants of: B1
Assay: yeast fitness relative to wild type (ratio to wild type); higher = fitter; tRNA-Arg(CCU), competitive growth, 37 C, YPD
Method in brief: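 The tRNA-Arg(CCU) gene variants were made by chemical synthesis with a 3% per-site mutation rate at 69 sites and inserted at the native genomic locus of Saccharomyces cerevisiae. After pooling, the strains were competed in YPD at 37°C for 24 hours in six parallel replicates. Gene amplicons from the start population and each end population were read by 100-nucleotide paired-end sequencing, and Darwinian fitness relative to wild type was taken from genotype frequency changes. Genotypes needed ≥ 100 starting reads, and estimates < 0.5 were set to 0.5.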

Compared with A42U C62A A70C, A42U C62G is higher in yeast fitness: 0.581 for the first, 0.596 for the second.

Going from A42U C62U to A42U C66U, the yeast fitness falls from 0.991 to 0.793.

Going from A42U G44C A65C to A42U G48A, the yeast fitness rises from no more than 0.5 to 0.895.

First: A42U G48A A65U
Second: A42U G48C C61A
The yeast fitness of the first is higher: 0.706 for the first, 0.643 for the second.

Compared with A42U G50A A65C, A42U G50A C60G is higher in yeast fitness: no more than 0.5 for the first, 0.614 for the second.

A42U G50C U53A and A42U G51A C60G G63A cannot be ordered by yeast fitness: no more than 0.5 for the first, no more than 0.5 for the second.

Compared with A42U G51C, A42U G51C C62U C66U is higher in yeast fitness: 0.567 for the first, 0.708 for the second.

Going from A42U G52A to A42U G52A C62U, the yeast fitness falls from 0.808 to 0.754.

First: A42U G58A
Second: A42U G58C
The yeast fitness of the first is higher: 0.939 for the first, 0.924 for the second.

Going from A42U G63A to A42U G63A G68C, the yeast fitness falls from 0.868 to 0.544.

Compared with A42U G63A G68C A69C, A42U G63U is higher in yeast fitness: no more than 0.5 for the first, 0.701 for the second.

Compared with A42U G67C, A42U G68A is higher in yeast fitness: 0.69 for the first, 0.927 for the second.

Going from A42U U54A G58C to A42U U59C U64A, the yeast fitness falls from 0.599 to no more than 0.5.

Going from A43C A45G to A43C A45G A69C, the yeast fitness falls from 1.02 to 0.643.

Compared with A43C A45G G48A G58A A65U, A43C A45U is higher in yeast fitness: no more than 0.5 for the first, 0.973 for the second.

A43C A45U C49G C61U and A43C A57C A69U cannot be ordered by yeast fitness: no more than 0.5 for the first, no more than 0.5 for the second.

Compared with A43C A57U, A43C A65G is higher in yeast fitness: 0.678 for the first, 0.95 for the second.

First: A43C A65U
Second: A43C A70C
The yeast fitness of the first is lower: 0.753 for the first, 0.897 for the second.

First: A43C C46A G67A
Second: A43C C46U G56C
The yeast fitness of the first is higher: 0.538 for the first, 0.506 for the second.

Going from A43C C49A to A43C C49G, the yeast fitness rises from 0.631 to 0.639.

First: A43C C49G C61A
Second: A43C C55A
The yeast fitness of the first is higher: 0.702 for the first, 0.588 for the second.

Going from A43C C55A A57C to A43C C55G, the yeast fitness rises from no more than 0.5 to 0.641.

Going from A43C C55U to A43C C55U C66G, the yeast fitness falls from 0.721 to no more than 0.5.

Compared with A43C C61A, A43C C61U is higher in yeast fitness: 0.776 for the first, 0.956 for the second.

Compared with A43C C62A G63A C66G A69G, A43C C62U is higher in yeast fitness: no more than 0.5 for the first, 0.93 for the second.

First: A43C C62U A65U
Second: A43C G44A
The yeast fitness of the first is lower: 0.591 for the first, 1.01 for the second.

First: A43C G48A A57C G68U
Second: A43C G48C
The yeast fitness of the first is lower: 0.701 for the first, 0.933 for the second.

Compared with A43C G50A G67A, A43C G52A is higher in yeast fitness: no more than 0.5 for the first, 0.887 for the second.

First: A43C G52A A69U
Second: A43C G52A A70U
The yeast fitness of the first is higher: 0.508 for the first, no more than 0.5 for the second.

A43C G52A C55U C60A and A43C G52C C55U A69C cannot be ordered by yeast fitness: no more than 0.5 for the first, no more than 0.5 for the second.

First: A43C G63A
Second: A43C G63C
The yeast fitness of the first is higher: 0.929 for the first, 0.692 for the second.

Compared with A43C G67U, A43C G68C is lower in yeast fitness: 0.849 for the first, 0.72 for the second.

Compared with A43C U47A G58C, A43C U54C is higher in yeast fitness: 0.689 for the first, 0.876 for the second.

First: A43C U59C
Second: A43G A45C C46U
The yeast fitness of the first is higher: 0.828 for the first, 0.578 for the second.

A43G A45C G51A and A43G A45G C55U cannot be ordered by yeast fitness: no more than 0.5 for the first, no more than 0.5 for the second.

First: A43G A45G C55U G68A
Second: A43G A45U C46U
The yeast fitness of the first is lower: no more than 0.5 for the first, 0.604 for the second.

Going from A43G A45U G63A to A43G A57C, the yeast fitness falls from 0.613 to 0.525.

Going from A43G A57C A65U to A43G A65C, the yeast fitness rises from 0.511 to 0.79.

First: A43G A69C
Second: A43G A70C
The yeast fitness of the first is lower: 0.935 for the first, 1.02 for the second.

Compared with A43G A70G, A43G A70U is higher in yeast fitness: 0.977 for the first, 1.01 for the second.

Compared with A43G C46G G56C, A43G C46U is higher in yeast fitness: no more than 0.5 for the first, 0.92 for the second.

First: A43G C49U
Second: A43G C49U C60A C62A
The yeast fitness of the first is higher: 0.9 for the first, no more than 0.5 for the second.

Going from A43G C49U U54C to A43G C55A, the yeast fitness rises from 0.522 to 0.599.

First: A43G C55U
Second: A43G C55U C61U
The yeast fitness of the first is higher: 0.711 for the first, 0.543 for the second.

Going from A43G C55U C66G to A43G C60A C66G, the yeast fitness falls from 0.626 to no more than 0.5.

A43G C60U C62U A70C and A43G C61A G67A cannot be ordered by yeast fitness: no more than 0.5 for the first, no more than 0.5 for the second.

Compared with A43G C61U, A43G C61U A65U is lower in yeast fitness: 0.887 for the first, 0.567 for the second.

Going from A43G G44A G56C C62U to A43G G48C, the yeast fitness rises from no more than 0.5 to 0.829.

Going from A43G G48C C55G to A43G G50A G68U, the yeast fitness falls from 0.597 to no more than 0.5.

Going from A43G G51C to A43G G51C U54A A57C, the yeast fitness falls from 0.56 to no more than 0.5.

Going from A43G G56A to A43G G56C A69U, the yeast fitness falls from 0.86 to 0.683.

Going from A43G G58A A65C C66U to A43G G58C C62U, the yeast fitness rises from no more than 0.5 to 0.537.

Compared with A43G G58U, A43G G63A is higher in yeast fitness: 0.707 for the first, 0.745 for the second.

Compared with A43G G63U U64A, A43G G67C is higher in yeast fitness: 0.567 for the first, 0.872 for the second.

First: A43G U47A
Second: A43G U47A C49A
The yeast fitness of the first is higher: 0.88 for the first, 0.531 for the second.

A43G U47A C55A and A43G U47A U53A cannot be ordered by yeast fitness: no more than 0.5 for the first, no more than 0.5 for the second.

Going from A43G U47C to A43G U47C C62U, the yeast fitness falls from 1.04 to 0.644.

First: A43G U53C
Second: A43G U53G C55A G56C A57G G58A U59G C60U A65C
The yeast fitness of the first is higher: 0.84 for the first, no more than 0.5 for the second.

Compared with A43G U54C, A43G U59C is lower in yeast fitness: 0.905 for the first, 0.863 for the second.

Going from A43G U59C A70C to A43G U59G, the yeast fitness rises from 0.658 to 0.842.

Going from A43G U64A A69U to A43G U64G, the yeast fitness falls from 0.648 to 0.64.

First: A43U A45G
Second: A43U A45G C55G
The yeast fitness of the first is higher: 0.852 for the first, no more than 0.5 for the second.

Going from A43U A57C to A43U A57C G58A, the yeast fitness falls from 0.726 to no more than 0.5.

Going from A43U A65G C66U to A43U A65U C66A, the yeast fitness falls from 0.794 to no more than 0.5.

Going from A43U A69U to A43U A70U, the yeast fitness rises from 0.904 to 1.06.

First: A43U C46A
Second: A43U C46A A69C
The yeast fitness of the first is higher: 0.98 for the first, 0.734 for the second.

First: A43U C46G
Second: A43U C46G U54A
The yeast fitness of the first is higher: 0.829 for the first, 0.538 for the second.

Going from A43U C46G U54A G63A to A43U C49A, the yeast fitness rises from 0.726 to 0.756.

Compared with A43U C49G C61U, A43U C49U is higher in yeast fitness: no more than 0.5 for the first, 1.09 for the second.

First: A43U C55A
Second: A43U C55U
The yeast fitness of the first is lower: 0.613 for the first, 0.768 for the second.

First: A43U C60G
Second: A43U C60G A70C
The yeast fitness of the first is higher: 0.655 for the first, 0.599 for the second.

Going from A43U C60G C61U to A43U C60G C66U, the yeast fitness rises from no more than 0.5 to 0.534.

First: A43U C60U G67C
Second: A43U C61G
The yeast fitness of the first is lower: 0.636 for the first, 0.716 for the second.

Going from A43U C61U to A43U C62G, the yeast fitness falls from 0.969 to 0.805.

Compared with A43U C62G C66A A69C, A43U C62U is higher in yeast fitness: 0.67 for the first, 1.01 for the second.

Going from A43U G48A to A43U G48A C61G, the yeast fitness falls from 1.01 to no more than 0.5.

First: A43U G48A C61G A70C
Second: A43U G48A C62A C66G
The yeast fitness of the first is lower: no more than 0.5 for the first, 0.533 for the second.

Going from A43U G48A U53A to A43U G48A U64C, the yeast fitness rises from 0.506 to 0.751.

A43U G48C C55U and A43U G48C C60A U64A cannot be ordered by yeast fitness: no more than 0.5 for the first, no more than 0.5 for the second.

First: A43U G48C U54C C60A U64A
Second: A43U G48U
The yeast fitness of the first is lower: no more than 0.5 for the first, 0.77 for the second.

A43U G50A A57G and A43U G51A C55U cannot be ordered by yeast fitness: no more than 0.5 for the first, no more than 0.5 for the second.

First: A43U G52A
Second: A43U G52C
The yeast fitness of the first is higher: 0.663 for the first, 0.6 for the second.

Compared with A43U G56A A70U, A43U G58C is lower in yeast fitness: 0.948 for the first, 0.892 for the second.

In the case of A43U G63A, the yeast fitness is reported as 0.895.
